The record followed here is ChEMBL document CHEMBL1157618, “Noncovalent tripeptidyl benzyl- and cyclohexyl-amine inhibitors of the cysteine protease caspase-1” (J Med Chem, 2010).

SMILES strings stand for the structures.

The first test addresses T1, Caspase-1 (Homo sapiens, UniProt P29466).
T1 sequence (P29466 whole entry): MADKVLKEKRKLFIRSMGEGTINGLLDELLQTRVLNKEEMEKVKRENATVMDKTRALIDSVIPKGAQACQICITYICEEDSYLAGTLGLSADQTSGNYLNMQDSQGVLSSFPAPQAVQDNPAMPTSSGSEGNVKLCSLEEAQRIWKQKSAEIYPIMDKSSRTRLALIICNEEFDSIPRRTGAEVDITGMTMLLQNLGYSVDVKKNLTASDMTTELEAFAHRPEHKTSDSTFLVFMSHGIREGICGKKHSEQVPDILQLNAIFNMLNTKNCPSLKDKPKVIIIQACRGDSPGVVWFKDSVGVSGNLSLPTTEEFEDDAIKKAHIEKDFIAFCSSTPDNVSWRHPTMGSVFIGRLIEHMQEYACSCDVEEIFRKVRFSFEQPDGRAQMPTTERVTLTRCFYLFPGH
The test can be described thus: Inhibition of human recombinant caspase 1. The gist of the method:
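Recombinant human caspase-1 stored at -80 °C as aliquots and used at 1:20 dilution; enzyme preincubated with inhibitor (Ki determinations). Substrate Ac-Trp-Glu-His-Asp-AMC, 5 μM final. AMC release followed kinetically, excitation 380 nm, emission 460 nm.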
For orientation: Ki means the equilibrium dissociation constant of an inhibitor or competing ligand from its target. For the compound `CC(C)[C@H](NC(=O)c1ccc2ccccc2c1)C(=O)N[C@@H](C)C(=O)N[C@H](CCCc1ccccc1)CC(=O)O`, the Ki was above 50000 nM.

For orientation: IC50 means the concentration that inhibits the measured activity by half. For the compound `CC(C)[C@H](NC(=O)c1ccc2ccccc2c1)C(=O)N[C@@H](C)C(=O)N[C@H](C=O)CC(=O)O`, the half-maximal inhibitory concentration (IC50) amounted to 0.2 nM.

As for `CC(C)[C@H](NC(=O)c1ccc2ccccc2c1)C(=O)N[C@@H](C)C(=O)N[C@H](CNC1CCCCC1)CC(=O)O`, the Ki was found to be 945 nM.

In the case of `CC(C)[C@H](NC(=O)c1ccc2ccccc2c1)C(=O)N[C@@H](C)C(=O)N[C@@H](CC(=O)O)CN(C)C1CCCCC1`, the Ki worked out at 128 nM.

As for `CC(C)[C@H](NC(=O)c1ccc2ccccc2c1)C(=O)N[C@@H](C)C(=O)N[C@H](CNCc1ccc(O)cc1)CC(=O)O`, the Ki amounted to 1370 nM.

As to `CC(C)[C@H](NC(=O)c1ccc2ccccc2c1)C(=O)N[C@@H](C)C(=O)N[C@H](CNCc1ccc2c(c1)OCO2)CC(=O)O`, the Ki was determined as 209 nM.

On to `CC(C)[C@H](NC(=O)c1ccc2ccccc2c1)C(=O)N[C@@H](C)C(=O)N[C@H](CNCc1ccc(C(N)=O)cc1)CC(=O)O`, for which the Ki worked out at 1820 nM.

Consider `CC(C)[C@H](NC(=O)c1ccc2ccccc2c1)C(=O)N[C@@H](C)C(=O)N[C@H](CNCc1ccccc1O)CC(=O)O`, for which the Ki was determined as 47 nM.

As for `CC(C)[C@H](NC(=O)c1ccc2ccccc2c1)C(=O)N[C@@H](C)C(=O)N[C@H](CNCc1ccccc1F)CC(=O)O`, the inhibition constant Ki came to 1200 nM.

As for `CC(C)[C@H](NC(=O)c1ccc2ccccc2c1)C(=O)N[C@@H](C)C(=O)N[C@H](CNCc1ccccc1)CC(=O)O`, the Ki worked out at 600 nM.

On to `CC(C)[C@H](NC(=O)c1ccc2ccccc2c1)C(=O)N[C@@H](C)C(=O)N[C@@H](CC(=O)O)CN(C)Cc1ccccc1`, for which the inhibitory constant (Ki) was 1890 nM.

For the compound `COc1ccccc1CNC[C@H](CC(=O)O)NC(=O)[C@H](C)NC(=O)[C@@H](NC(=O)c1ccc2ccccc2c1)C(C)C`, the inhibitory constant (Ki) was found to be 965 nM.

The target in a further test is Caspase-8 (Homo sapiens, UniProt Q14790). The test can be described thus: Inhibition of caspase 8.
Chain of Caspase-8 (Q14790 217-374 limits assumed): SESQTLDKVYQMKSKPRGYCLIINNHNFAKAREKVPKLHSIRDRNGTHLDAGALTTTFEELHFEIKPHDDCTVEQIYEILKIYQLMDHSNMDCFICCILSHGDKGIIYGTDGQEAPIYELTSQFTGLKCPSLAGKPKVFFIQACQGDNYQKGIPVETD
Chain of Caspase-8 (Q14790 385-479 limits assumed): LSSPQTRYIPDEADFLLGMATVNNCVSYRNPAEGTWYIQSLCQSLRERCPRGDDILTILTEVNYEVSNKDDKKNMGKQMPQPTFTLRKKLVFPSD
Regarding `CC(C)[C@H](NC(=O)c1ccc2ccccc2c1)C(=O)N[C@@H](C)C(=O)N[C@H](CNCc1ccccc1O)CC(=O)O`, the 50% inhibitory concentration (IC50) is 100000 nM.
